Source: PMC5836847 (Clinical Pharmacology and Therapeutics, 2017)

How the values were obtained:
[1] = system: patients with mild-to-moderate hypertension; assay: Safety assessments; format: in vivo, human; conditions: for safety and tolerability: single-dose sildenafil 50 mg, sacubitril/valsartan 400 mg q.d., coadministration
Summary of the method: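 Adverse events were recorded across three sequential periods in male hypertensive patients: single oral sildenafil 50 mg (Day 1), sacubitril/valsartan 400 mg q.d. (Days 3–7), and both together (Day 8). Events were graded by intensity and by suspected relation to study drug. They were summarised by treatment and visit/time, as number and percentage of subjects by body system and treatment.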

healthy subjects = conditions: 40 mg and 80 mg doses; cited from earlier work
patients with HFrEF = conditions: cited from earlier work
[2] = Plasma pharmacokinetics of sildenafil and N-desmethyl-sildenafil; format: in vivo, human; conditions: for AUCinf, Intrasubject CV / AUClast, Intrasubject CV / Cmax, Intrasubject CV: fixed effect model, sacubitril/valsartan + sildenafil vs. sildenafil alone; for AUC(0-t): AUClast; for Tmax (median time to reach maximum concentration): single-dose oral administration of sildenafil
Summary of the method: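 Male hypertensive patients received single oral sildenafil 50 mg alone (Day 1), then again on Day 8 with sacubitril/valsartan 400 mg q.d. at steady state. Plasma sildenafil and N-desmethyl-sildenafil were profiled after each dose. Outputs were AUCinf, AUClast, T1/2, Cmax and Tmax. Log-transformed parameters went into a fixed-effect model with subject and treatment as factors; combination was test, sildenafil alone reference. Output was back-transformed GMR with 90% CI.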

[3] = Plasma pharmacokinetics of sacubitril/valsartan analytes at steady state; format: in vivo, human; conditions: for AUCtau,ss, Intrasubject CV / Cmax,ss, Intrasubject CV: fixed effect model; for AUC / Cmax: male, human, oral, Mean ± SD; for AUC / Cmax / Tmax (time of peak concentrations): plasma; for AUC: AUCtau,ss, Sacubitril/valsartan alone (400 mg q.d., steady state, Day 7); for Cmax: Cmax,ss; for Tmax (time of peak concentrations): oral administration of sacubitril/valsartan, steady state
Summary of the method: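 Male hypertensive patients took oral sacubitril/valsartan 400 mg q.d. on Days 3–7, with predose samples on Days 3–6. Plasma sacubitril, sacubitrilat and valsartan were profiled at steady state on Day 7 and on Day 8 with single-dose sildenafil 50 mg. Outputs were AUCtau,ss, Cmax,ss and Tmax,ss. Log-transformed parameters went into a fixed-effect model with subject and treatment as factors; combination was test, monotherapy reference. Output was back-transformed GMR with 90% CI.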

[4] = sacubitril/valsartan and warfarin coadministered; cited from earlier work
[5] = 200 mg twice daily or 400 mg q.d., healthy individuals; cited from earlier work
[6] = cited from earlier work
[7] = cited from earlier work; remark: listed apart in the source
[8] = coadministration of sacubitril/valsartan and sildenafil vs. sacubitril/valsartan alone
[9] = 400 mg, Sacubitril/valsartan alone (Day 7)
[10] = Sacubitril/valsartan + Sildenafil (Day 8)
[11] = plasma, Sacubitril/valsartan + Sildenafil (Day 8)
[12] = plasma, Sildenafil alone (50 mg single dose, Day 1)
[13] = plasma, Sildenafil alone (Day 1)

Compound	safety and tolerability [1]	AUCinf, Intrasubject CV [2] [%]	AUClast, Intrasubject CV [2] [%]	Cmax, Intrasubject CV [2] [%]	Tmax (median time to reach maximum concentration) ([2]; plasma) [h]	decrease in Cmax [3, 8] [%]	AUCtau,ss, Intrasubject CV [3] [%]	Cmax,ss, Intrasubject CV [3] [%]	AUC ([3]; 400 mg) [ng·h/mL]	Cmax [3, 9] [ng/mL]	Cmax [3, 10] [ng/mL]	Tmax (time of peak concentrations) [3] [h]	further results
CCCc1nn(C)c2c(=O)[nH]c(-c3cc(S(=O)(=O)N4CCN(C)CC4)ccc3OCC)nc12 [Sildenafil]	generally safe and well‐tolerated	23.4	23.4	35.5	0.5								suspected treatment-related AEs of moderate intensity ([1]; per study period): 1 AE; duration of BP-lowering effect postdosing (healthy subjects): 5 h; cardiac output (patients with HFrEF; 50 mg sildenafil, patients with HFrEF): increased; safety and tolerability (patients with HFrEF; sildenafil administered to patients with HFrEF): safe and well tolerated; half-life ([2]; male, human, plasma, oral, 50 mg): 3.7 ± 1 h; AUC(0-t) ([2]; male, human, plasma, oral, 50 mg, Mean ± SD, plasma, Sildenafil alone (Day 1)): 587 ± 270 ng·h/mL; AUC(0-t) ([2]; male, human, plasma, oral, Mean ± SD, plasma, Sacubitril/valsartan + Sildenafil (Day 8)): 612 ± 297 ng·h/mL; Cmax ([2]; male, human, plasma, oral, Cmax, Mean ± SD, plasma, Sacubitril/valsartan + Sildenafil (Day 8)): 189 ± 99.6 ng/mL
CCOC(=O)[C@H](C)C[C@@H](Cc1ccc(-c2ccccc2)cc1)NC(=O)CCC(=O)O [Sacubitril]						10	12.2	45.3	3400 ± 1000	2470 ± 865	2310 ± 1020	0.5	
Sacubitril/valsartan	generally safe and well‐tolerated												impact on the pharmacokinetics of the CYP2C9 substrate warfarin [4]: no impact; time to achieve steady-state levels [5]: 3 days
C[C@H](C[C@@H](Cc1ccc(-c2ccccc2)cc1)NC(=O)CCC(=O)O)C(=O)O [Sacubitrilat]							3.75	13	143000 ± 26300	14900 ± 2250	14000 ± 2420	2.0	
CCCc1nn(C)c2c(=O)[nH]c(-c3cc(S(=O)(=O)N4CCNCC4)ccc3OCC)nc12 [N‐desmethyl‐sildenafil]		15.9	16.4	26.7	1								share of sildenafil's pharmacological effects accounted for [6]: 20%; plasma concentration relative to parent compound ([6]; relative to sildenafil): ~40%; potency relative to parent compound ([6]; relative to sildenafil): ~50%; decrease in Cmax ([2]; coadministration of sildenafil and sacubitril/valsartan vs. sildenafil alone): 14%; AUCinf, Adjusted geometric mean [2, 11]: 305 ng·h/mL; AUClast, Adjusted geometric mean [2, 11]: 278 ng·h/mL; AUClast, Mean ± SD [2, 11]: 305 ± 133 ng·h/mL; Cmax, Adjusted geometric mean [2, 11]: 75.9 ng/mL; Cmax, Mean ± SD [2, 11]: 84.6 ± 39.3 ng/mL; AUCinf, Mean ± SD [2, 12]: 359 ± 157 ng·h/mL; Cmax, Mean ± SD [2, 12]: 95.1 ± 32.5 ng/mL; AUCinf, Adjusted geometric mean [2, 13]: 327 ng·h/mL; AUClast, Adjusted geometric mean [2, 13]: 297 ng·h/mL; AUClast, Mean ± SD [2, 13]: 331 ± 152 ng·h/mL; Cmax, Adjusted geometric mean [2, 13]: 88.4 ng/mL; terminal half-life (T1/2) ([2]; plasma, sildenafil administered alone): 5.3 ± 1.6 h; terminal half-life (T1/2) ([2]; plasma, sildenafil coadministered with sacubitril/valsartan): 6.2 ± 1.9 h
CCCCC(=O)N(Cc1ccc(-c2ccccc2-c2nnn[nH]2)cc1)[C@H](C(=O)O)C(C)C [Valsartan]						39	28	32.6	33000 ± 12400	5300 ± 1750	3350 ± 1480	2.0	decrease in AUC [3, 8]: 29%; intersubject variability in pharmacokinetic parameters [7]: 44%
